Test results: ChEMBL document CHEMBL4689842, “EUbOPEN Chemogenomics Library wave 1” (2021)

Tested on: Fibroblast
Test: Multiplex assay against human fibroblast
Assay type: toxicity, cell-based
Summary of the method: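 Live cells were stained at seeding with Hoechst33342, BioTracker Green Microtubule Cytoskeleton Dye, MitoTracker Red and Annexin V Alexa Fluor 680, then imaged on a CQ1 microscope at 37°C and 5% CO2 after compound addition. CellPathfinder machine-learning gating split cells into Hoechst high-intensity objects or normal cells. Normal cells were split into healthy, pyknosed or fragmented nuclei, and pyknosed cells into mitotic or apoptotic. Tubulin, mitochondrial-mass and membrane-permeability phenotypes are per cents of healthy-nucleus cells.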

[1] = 12 h, 1 µM, compound concentration 1 uM, replicate 1
[2] = 12 h, 1 µM, compound concentration 1 uM, replicate 2
[3] = 12 h, 10 µM, compound concentration 10 uM, replicate 1
[4] = 12 h, 10 µM, compound concentration 10 uM, replicate 2
[5] = 24 h, 1 µM, compound concentration 1 uM, replicate 1
[6] = 24 h, 1 µM, compound concentration 1 uM, replicate 2
[7] = 24 h, 10 µM, compound concentration 10 uM, replicate 1
[8] = 24 h, 10 µM, compound concentration 10 uM, replicate 2
[9] = 48 h, 1 µM, compound concentration 1 uM, replicate 1
[10] = 48 h, 1 µM, compound concentration 1 uM, replicate 2
[11] = 48 h, 10 µM, compound concentration 10 uM, replicate 1
[12] = 48 h, 10 µM, compound concentration 10 uM, replicate 2

Cl.Oc1ccc2c3c1O[C@H]1c4[nH]c5c(c4C[C@@]4(O)[C@@H](C2)N(CC2CC2)CC[C@]314)C[C@@]1(O)[C@H]2Cc3ccc(O)c4c3[C@@]1(CCN2CC1CC1)[C@H]5O4
Population Apoptotic (%) [1]: 71%
Population Fragmented Nuclei (%) [1]: 27%
Population Healthy Nuclei (%) [1]: 40%
Population Hoechst High Intensity Objects (%) [1]: 15%
Population Membrane Permeable-Phenotype (%) [1]: 20%
Population Mitochondria Different-Phenotype (%) [1]: 11%
Population Mitotic Cells (%) [1]: 28%
Population Normal (%) [1]: 84%
Population Pyknosed Nuclei (%) [1]: 32%
Population Tubulin-Different-Phenotype (%) [1]: 31%
Total Cell Count [1]: 103
Population Apoptotic (%) [2]: 42%
Population Fragmented Nuclei (%) [2]: 3%
Population Healthy Nuclei (%) [2]: 86%
Population Hoechst High Intensity Objects (%) [2]: 9%
Population Membrane Permeable-Phenotype (%) [2]: 10%
Population Mitochondria Different-Phenotype (%) [2]: 19%
Population Mitotic Cells (%) [2]: 57%
Population Normal (%) [2]: 90%
Population Pyknosed Nuclei (%) [2]: 10%
Population Tubulin-Different-Phenotype (%) [2]: 17%
Total Cell Count [2]: 97
Population Apoptotic (%) [3]: 69%
Population Fragmented Nuclei (%) [3]: 23%
Population Healthy Nuclei (%) [3]: 47%
Population Hoechst High Intensity Objects (%) [3]: 8%
Population Membrane Permeable-Phenotype (%) [3]: 25%
Population Mitochondria Different-Phenotype (%) [3]: 5%
Population Mitotic Cells (%) [3]: 30%
Population Normal (%) [3]: 91%
Population Pyknosed Nuclei (%) [3]: 28%
Population Tubulin-Different-Phenotype (%) [3]: 41%
Total Cell Count [3]: 173
Population Apoptotic (%) [4]: 93%
Population Fragmented Nuclei (%) [4]: 12%
Population Healthy Nuclei (%) [4]: 48%
Population Hoechst High Intensity Objects (%) [4]: 7%
Population Membrane Permeable-Phenotype (%) [4]: 52%
Population Mitochondria Different-Phenotype (%) [4]: 26%
Population Mitotic Cells (%) [4]: 6%
Population Normal (%) [4]: 92%
Population Pyknosed Nuclei (%) [4]: 38%
Population Tubulin-Different-Phenotype (%) [4]: 89%
Total Cell Count [4]: 73
Population Apoptotic (%) [5]: 66%
Population Fragmented Nuclei (%) [5]: 19%
Population Healthy Nuclei (%) [5]: 51%
Population Hoechst High Intensity Objects (%) [5]: 14%
Population Membrane Permeable-Phenotype (%) [5]: 27%
Population Mitochondria Different-Phenotype (%) [5]: 2%
Population Mitotic Cells (%) [5]: 33%
Population Normal (%) [5]: 85%
Population Pyknosed Nuclei (%) [5]: 29%
Population Tubulin-Different-Phenotype (%) [5]: 43%
Total Cell Count [5]: 84
Population Apoptotic (%) [6]: 25%
Population Fragmented Nuclei (%) [6]: 3%
Population Healthy Nuclei (%) [6]: 91%
Population Hoechst High Intensity Objects (%) [6]: 4%
Population Membrane Permeable-Phenotype (%) [6]: 10%
Population Mitochondria Different-Phenotype (%) [6]: 13%
Population Mitotic Cells (%) [6]: 75%
Population Normal (%) [6]: 95%
Population Pyknosed Nuclei (%) [6]: 4%
Population Tubulin-Different-Phenotype (%) [6]: 18%
Total Cell Count [6]: 94
Population Apoptotic (%) [7]: 65%
Population Fragmented Nuclei (%) [7]: 18%
Population Healthy Nuclei (%) [7]: 62%
Population Hoechst High Intensity Objects (%) [7]: 15%
Population Membrane Permeable-Phenotype (%) [7]: 25%
Population Mitochondria Different-Phenotype (%) [7]: 3%
Population Mitotic Cells (%) [7]: 34%
Population Normal (%) [7]: 84%
Population Pyknosed Nuclei (%) [7]: 19%
Population Tubulin-Different-Phenotype (%) [7]: 27%
Total Cell Count [7]: 178
Population Apoptotic (%) [8]: 76%
Population Fragmented Nuclei (%) [8]: 13%
Population Healthy Nuclei (%) [8]: 58%
Population Hoechst High Intensity Objects (%) [8]: 13%
Population Membrane Permeable-Phenotype (%) [8]: 48%
Population Mitochondria Different-Phenotype (%) [8]: 33%
Population Mitotic Cells (%) [8]: 23%
Population Normal (%) [8]: 86%
Population Pyknosed Nuclei (%) [8]: 28%
Population Tubulin-Different-Phenotype (%) [8]: 77%
Total Cell Count [8]: 91
Population Apoptotic (%) [9]: 60%
Population Fragmented Nuclei (%) [9]: 26%
Population Healthy Nuclei (%) [9]: 52%
Population Hoechst High Intensity Objects (%) [9]: 16%
Population Membrane Permeable-Phenotype (%) [9]: 32%
Population Mitochondria Different-Phenotype (%) [9]: 5%
Population Mitotic Cells (%) [9]: 40%
Population Normal (%) [9]: 83%
Population Pyknosed Nuclei (%) [9]: 21%
Population Tubulin-Different-Phenotype (%) [9]: 43%
Total Cell Count [9]: 85
Population Apoptotic (%) [10]: 75%
Population Fragmented Nuclei (%) [10]: 16%
Population Healthy Nuclei (%) [10]: 78%
Population Hoechst High Intensity Objects (%) [10]: 7%
Population Membrane Permeable-Phenotype (%) [10]: 18%
Population Mitochondria Different-Phenotype (%) [10]: 0%
Population Mitotic Cells (%) [10]: 25%
Population Normal (%) [10]: 92%
Population Pyknosed Nuclei (%) [10]: 4%
Population Tubulin-Different-Phenotype (%) [10]: 26%
Total Cell Count [10]: 103
Population Apoptotic (%) [11]: 61%
Population Fragmented Nuclei (%) [11]: 31%
Population Healthy Nuclei (%) [11]: 55%
Population Hoechst High Intensity Objects (%) [11]: 18%
Population Membrane Permeable-Phenotype (%) [11]: 30%
Population Mitochondria Different-Phenotype (%) [11]: 6%
Population Mitotic Cells (%) [11]: 38%
Population Normal (%) [11]: 81%
Population Pyknosed Nuclei (%) [11]: 12%
Population Tubulin-Different-Phenotype (%) [11]: 34%
Total Cell Count [11]: 172
Population Apoptotic (%) [12]: 66%
Population Fragmented Nuclei (%) [12]: 29%
Population Healthy Nuclei (%) [12]: 66%
Population Hoechst High Intensity Objects (%) [12]: 10%
Population Membrane Permeable-Phenotype (%) [12]: 14%
Population Mitochondria Different-Phenotype (%) [12]: 1%
Population Mitotic Cells (%) [12]: 33%
Population Normal (%) [12]: 89%
Population Pyknosed Nuclei (%) [12]: 3%
Population Tubulin-Different-Phenotype (%) [12]: 41%
Total Cell Count [12]: 94
